Experiments:
Sindbis virus = test: Antiviral activity against Sindbis virus infected in African green monkey Vero cells assessed as protection against virus-induced cytopathic effect measured after 3 to 5 days by microscopic analysis; assay type: functional, cell-based
[1] = Cytotoxicity against African green monkey Vero cells assessed as alterations in cell morphology by microscopic analysis; assay type: toxicity, cell-based; settings: chlorocebus sabaeus
Outline: (§1)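 Compound added to subconfluent cell monolayers in 96-well plates together with virus (CPE reduction assay format); after 3–5 days incubation, cultures inspected by microscopy. MCC taken as compound concentration producing minimal alterations in cell morphology.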

[2] = Cytotoxicity against cat CRFK cells assessed as by MTS cell viability assay; assay type: toxicity, cell-based, Felis catus
Coxsackievirus B4 = test: Antiviral activity against Coxsackie virus B4 infected in African green monkey Vero cells assessed as protection against virus-induced cytopathic effect measured after 3 to 5 days by microscopic analysis; assay type: functional, cell-based; settings: Enterovirus B
[3] = tested on: Mammalian orthoreovirus 1; test: Antiviral activity against Reovirus-1 infected in African green monkey Vero cells assessed as protection against virus-induced cytopathic effect measured after 3 to 5 days by microscopic analysis; assay type: functional, cell-based; settings: Mammalian orthoreovirus 1, Vero
Human respirovirus 3 = test: Antiviral activity against Para-influenza-3 virus infected in African green monkey Vero cells assessed as protection against virus-induced cytopathic effect measured after 3 to 5 days by microscopic analysis; assay type: functional, cell-based; settings: Human respirovirus 3, Vero
Yellow fever virus = test: Antiviral activity against Yellow fever virus infected in African green monkey Vero cells assessed as protection against virus-induced cytopathic effect measured after 3 to 5 days by microscopic analysis; assay type: functional, cell-based
[4] = Cytotoxicity against human HeLa cells assessed as alterations in cell morphology by microscopic analysis; assay type: toxicity, cell-based; outline: as §1
[5] = Cytotoxicity against human MT4 cells by MTS cell viability assay; assay type: toxicity, cell-based
Punta Toro virus [6] = test: Antiviral activity against Punta Toro virus infected in African green monkey Vero cells assessed as protection against virus-induced cytopathic effect measured after 3 to 5 days by microscopic analysis; assay type: functional, cell-based
[7] = Cytotoxicity against MDCK cells assessed as alterations in cell morphology by microscopic analysis; assay type: toxicity, cell-based, Canis lupus familiaris; settings: dog; outline: as §1
[8] = Cytotoxicity against HEL cells assessed as alterations in cell morphology by microscopic analysis; assay type: toxicity, cell-based; settings: human; outline: as §1
Human alphaherpesvirus 3 = test: Antiviral activity against Varicella zoster virus infected in HEL cells assessed as protection against virus-induced cytopathic effect at 100 uM measured after 3 to 5 days by microscopic analysis; assay type: functional, cell-based; settings: Human alphaherpesvirus 3, HEL
Outline: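 HEL fibroblasts, subconfluent, were exposed to compound plus virus together. After 3–5 days CPE was scored microscopically as protection against virus-induced cell damage. EC50 is the concentration giving 50% protection; MCC is the concentration causing minimal morphology change by microscopy.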

Rift Valley fever virus = test: Antiviral activity against RVFV MP-12 infected in African green monkey Vero cells assessed as protection against virus-induced cytopathic effect at 100 uM measured after 3 to 5 days by microscopic analysis; assay type: functional
Punta Toro virus [9] = test: Antiviral activity against Punta Toro virus infected in African green monkey Vero cells assessed as protection against virus-induced cytopathic effect at 20 uM measured after 3 to 5 days by microscopic analysis; assay type: functional
Punta Toro virus [10] = test: Potency index, ratio of Dextran sulphate EC50 to test compound EC50 for Punta Toro virus infected in African green monkey Vero cells; assay type: functional
Punta Toro virus [11] = test: Potency index, ratio of mycophenolic acid EC50 to test compound EC50 for Punta Toro virus infected in African green monkey Vero cells; assay type: functional
Punta Toro virus [12] = test: Potency index, ratio of ribavirin EC50 to test compound EC50 for Punta Toro virus infected in African green monkey Vero cells; assay type: functional
[13] = Selectivity index, ratio of MCC for African green monkey Vero cells to EC50 for Punta Toro virus infected in African green monkey Vero cells; assay type: toxicity, cell-based

CCOC(=O)C1=C(C)NC(=O)NC1C (centres undefined)
> 125 µM: CC50 [5]
> 100 µM: EC50 (Sindbis virus) | MCC [1] | CC50 [2] | EC50 (Coxsackievirus B4) | EC50 [3] | EC50 (Human respirovirus 3) | EC50 (Yellow fever virus) | MCC [4] | EC50 (Punta Toro virus [6]) | MCC [7] | MCC [8]

CCOC(=O)C1=C(C)NC(=O)NC1c1ccc(N(C)C)cc1 (centres undefined)
> 125 µM: CC50 [5]
> 100 µM: EC50 (Sindbis virus) | CC50 [2] | EC50 (Coxsackievirus B4) | EC50 [3] | EC50 (Human respirovirus 3) | EC50 (Yellow fever virus) | MCC [4] | EC50 (Punta Toro virus [6]) | MCC [7] | MCC [8]
100 µM: MCC [1]

CCOC(=O)C1=C(C)NC(=O)NC1/C=C/c1ccccc1 (centres undefined)
57 µM: EC50 (Human alphaherpesvirus 3)
> 125 µM: CC50 [5]
≥ 100 µM: MCC [4] | MCC [8]
100 µM: MCC [1]
> 100 µM: EC50 (Sindbis virus) | CC50 [2] | EC50 (Coxsackievirus B4) | EC50 [3] | EC50 (Human respirovirus 3) | EC50 (Yellow fever virus) | EC50 (Punta Toro virus [6]) | MCC [7]

CCCCCCCCCCCC1NC(=O)NC(C)=C1C(=O)OCC (centres undefined)
100 µM: MCC [8]
81%: Activity (Punta Toro virus [9])
3 µM: EC50 (Punta Toro virus [6])
40 - 50%: Activity (Rift Valley fever virus)
>= 33: Selectivity Index [13]
active: Activity (Punta Toro virus [6]) Dose-dependent effect
≥ 100 µM: MCC [1]
7: Ratio EC50 (Punta Toro virus [10]) | Ratio EC50 (Punta Toro virus [11])
50 µM: CC50 [5]
17: Ratio EC50 (Punta Toro virus [12])
> 100 µM: EC50 (Sindbis virus) | CC50 [2] | EC50 (Coxsackievirus B4) | EC50 [3] | EC50 (Human respirovirus 3) | EC50 (Yellow fever virus) | MCC [4] | MCC [7]

CCOC(=O)C1=C(C)NC(=O)NC1
> 125 µM: CC50 [5]
> 100 µM: EC50 (Sindbis virus) | MCC [1] | CC50 [2] | EC50 (Coxsackievirus B4) | EC50 [3] | EC50 (Human respirovirus 3) | EC50 (Yellow fever virus) | MCC [4] | EC50 (Punta Toro virus [6]) | MCC [7] | MCC [8]

CCOC(=O)C1=C(C)NC(=O)NC1CC(C)C (centres undefined)
> 125 µM: CC50 [5]
> 100 µM: EC50 (Sindbis virus) | MCC [1] | CC50 [2] | EC50 (Coxsackievirus B4) | EC50 [3] | EC50 (Human respirovirus 3) | EC50 (Yellow fever virus) | MCC [4] | EC50 (Punta Toro virus [6]) | MCC [7] | MCC [8]

CCOC(=O)C1=C(C)NC(=O)NC1c1ccc(Br)cc1 (centres undefined)
> 100 µM: MCC [4] | MCC [7] | MCC [8]

CCOC(=O)C1=C(C)NC(=O)NC1c1cccs1 (centres undefined)
> 125 µM: CC50 [5]
> 100 µM: EC50 (Sindbis virus) | MCC [1] | CC50 [2] | EC50 (Coxsackievirus B4) | EC50 [3] | EC50 (Human respirovirus 3) | EC50 (Yellow fever virus) | MCC [4] | EC50 (Punta Toro virus [6]) | MCC [7] | MCC [8]

CCOC(=O)C1=C(C)NC(=O)NC1c1ccccc1Cl (centres undefined)
> 100 µM: EC50 (Sindbis virus) | MCC [1] | CC50 [2] | EC50 (Coxsackievirus B4) | EC50 [3] | EC50 (Human respirovirus 3) | EC50 (Yellow fever virus) | MCC [4] | EC50 (Punta Toro virus [6]) | MCC [7] | MCC [8]
96 µM: CC50 [5]

CCOC(=O)C1=C(C)NC(=O)NC1c1ccc(O)cc1 (centres undefined)
> 125 µM: CC50 [5]
> 100 µM: EC50 (Sindbis virus) | MCC [1] | CC50 [2] | EC50 (Coxsackievirus B4) | EC50 [3] | EC50 (Human respirovirus 3) | EC50 (Yellow fever virus) | MCC [4] | EC50 (Punta Toro virus [6]) | MCC [7] | MCC [8]

CCOC(=O)C1=C(C)NC(=O)NC1c1ccccc1 (centres undefined)
> 100 µM: EC50 [3] | EC50 (Human respirovirus 3) | MCC [4] | MCC [7]

NC(=O)c1ncn([C@@H]2O[C@H](CO)[C@@H](O)[C@H]2O)n1 [RIBAVIRIN]
112 µM: EC50 (Human respirovirus 3)
> 250 µM: EC50 (Sindbis virus) | MCC [1] | EC50 (Coxsackievirus B4) | EC50 [3]
50 µM: EC50 (Punta Toro virus [6])

COc1c(C)c2c(c(O)c1C/C=C(\C)CCC(=O)O)C(=O)OC2 [MYCOPHENOLIC ACID]
1.8 µM: EC50 [3]
4 µM: EC50 (Sindbis virus) | EC50 (Yellow fever virus)
> 100 µM: MCC [1]
20 µM: EC50 (Punta Toro virus [6])
0.8 µM: EC50 (Human respirovirus 3)
> 250 µM: EC50 (Coxsackievirus B4)

CCOC(=O)C1=C(C)NC(=O)NC1c1ccc(OC)cc1 (centres undefined)
> 100 µM: EC50 [3] | MCC [4] | MCC [7]

CCOC(=O)C1=C(C)NC(=O)NC1c1ccc(Cl)cc1 (centres undefined)
> 100 µM: MCC [4] | MCC [7] | MCC [8]

CCOC(=O)C1C2NC(=O)NC1(C)Oc1ccccc12 (centres undefined)
> 125 µM: CC50 [5]
> 100 µM: EC50 (Sindbis virus) | MCC [1] | CC50 [2] | EC50 (Coxsackievirus B4) | EC50 [3] | EC50 (Human respirovirus 3) | EC50 (Yellow fever virus) | MCC [4] | EC50 (Punta Toro virus [6]) | MCC [7] | MCC [8]

Source: ChEMBL document CHEMBL3875201, “Synthesis and in vitro antiviral evaluation of 4-substituted 3,4-dihydropyrimidinones” (Bioorg Med Chem Lett, 2017)
